45 molecules from ChEMBL document CHEMBL3102705, “Design, synthesis and investigation on the structure-activity relationships of N-substituted 2-aminothiazole derivatives as antitubercular agents” (Eur J Med Chem, 2014) can be followed below.

Each structure is given as a SMILES string. Values after ≈ are worked out from the molar mass of the structure shown.

The subject of data set [1] is Mycobacterium tuberculosis. In words: Antitubercular activity against Mycobacterium tuberculosis H37Rv ATCC 27294 assessed as growth inhibition after 16 to 24 hrs by microplate-Alamar Blue assay. In kind it is functional. In outline: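 MIC against M. tuberculosis H37Rv (ATCC 27294), actively replicating, by microplate Alamar Blue assay.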
For orientation: Resazurin is reduced to fluorescent resorufin, in cell work by metabolically active cells.

In data set [2] the test system is Mycobacterium tuberculosis. In words: Antitubercular activity against recombinant Mycobacterium tuberculosis H37Rv ATCC 27294 expressing Vibrio harveyii luciferase gene with acetamidase promoter assessed as reduction of metabolic recovery after 10 days by low-oxygen recovery assay. In kind it is functional. The note with it: H37Rv ATCC 27294, 240 h. Put shortly:
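Low oxygen recovery assay on H37Rv (ATCC 27294), used as an in vitro model of nonreplicating persistent M. tuberculosis. Each MIC is a single measurement.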

The subject of data set [3] is Mycobacterium tuberculosis. Put plainly: Ratio of MIC for Mycobacterium tuberculosis H37Rv ATCC 27294 expressing Vibrio harveyii luciferase gene with acetamidase promoter by low-oxygen recovery assay to MIC for Mycobacterium tuberculosis H37Rv ATCC 27294 by microplate-Alamar Blue assay. In kind it is functional.
The test system of another data set is Vero. Put plainly: Cytotoxicity against African green monkey Vero cells assessed as cell viability after 72 hrs by MTS assay. The data set is classed as cell-based. The following applies: Chlorocebus sabaeus. In outline: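 Value reported as an IC50 against Vero cells.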
Data set [4] in a line: Selectivity index, ratio of IC50 for African green monkey Vero cells to MIC for Mycobacterium tuberculosis H37Rv ATCC 27294. In kind it is toxicity, cell-based. The following applies: read-out: Selectivity Index. Put shortly: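 Selectivity index calculated as the Vero cell cytotoxicity IC50 divided by the MABA MIC against H37Rv. Cytotoxicity was measured on Vero cells.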

`Cc1ccc(Nc2nc(C)cs2)cc1`: in data set [1], the MIC – broadly, the smallest concentration in the dilution series that meets the test's criterion for growth inhibition – was greater than 128 µM.

For `COc1ccc(-c2csc(Nc3ccc(C)cc3)n2)cc1`, the MIC in data set [2] was determined as 31.8 µM; in data set [1], 13 µM (≈ 3.85 µg/mL). Besides, the Ratio in data set [3] is on record as 2. Besides, the half-inhibitory concentration (IC50) – broadly, the concentration that inhibits the measured activity by half – in the data set on Vero was greater than 128 µM.

As for `Clc1cc(Cl)cc(Nc2nc(-c3ccccc3)c(Cc3ccccc3)s2)c1`, in the data set with Vero, the IC50 came to 82.7 µM. Further, in data set [1], the MIC came to 20 µM (≈ 8.23 µg/mL).

Turning to `Fc1ccc(C(F)(F)F)cc1-c1csc(N(Cc2ccccc2)c2cc(Cl)cc(Cl)c2)n1`, the MIC in data set [1] is greater than 128 µM.

For the molecule `Clc1cc(Cl)cc(Nc2nc3c(s2)Cc2ccccc2-3)c1`, the MIC in data set [1] was greater than 128 µM.

Consider `Fc1ccc(Nc2nc3c(s2)Cc2ccccc2-3)cc1`, for which the MIC in data set [1] was greater than 128 µM.

`Clc1cc(Cl)cc(Nc2nc3c(s2)-c2ccccc2C3)c1`: the MIC in data set [1] is greater than 128 µM.

`Clc1cc(Cl)cc(Nc2nc3c(s2)CCc2ccccc2-3)c1`: the minimum inhibitory concentration (MIC) in data set [1] is 43.3 µM (≈ 15 µg/mL).

As to `Fc1ccc(C(F)(F)F)cc1-c1csc(NC2CCCCC2)n1`, the MIC in data set [1] was found to be 30.3 µM (≈ 10.4 µg/mL).

In the case of `Cc1ccc(Nc2ncc(-c3ccccc3)s2)cc1`, the MIC in data set [1] is greater than 128 µM.

For `CN(C)c1nc(-c2cc(C(F)(F)F)ccc2F)cs1`, in data set [1], the MIC is greater than 128 µM.

Take `Fc1ccc(C(F)(F)F)cc1-c1csc(N2CCCCC2)n1`: the minimal inhibitory concentration (MIC) in data set [1] was 56.5 µM (≈ 18.7 µg/mL).

For `CC(=O)N1CCN(c2nc(-c3cc(C(F)(F)F)ccc3F)cs2)CC1`, the MIC in data set [1] stood at 118 µM (≈ 44 µg/mL).

`Cc1ccc2c(ccn2-c2nc(-c3cc(C(F)(F)F)ccc3F)cs2)c1`: the MIC in data set [1] was greater than 128 µM.

Consider `Cc1ccc(C(=O)Nc2nc(-c3cc(C(F)(F)F)ccc3F)cs2)cc1`, for which, in data set [1], the MIC is greater than 128 µM.

Consider `Cc1ccc(CNc2nc(-c3cc(C(F)(F)F)ccc3F)cs2)cc1`, for which, in data set [1], the MIC was greater than 128 µM.

As for `Fc1ccc(C(F)(F)F)cc1-c1csc(Nc2ccncc2)n1`, the MIC in data set [1] was greater than 128 µM.

Take `Cc1ccc(Nc2nc(-c3cc(C(F)(F)F)ccc3F)cs2)cc1`: the selectivity ratio in data set [4] worked out at 3.4. For the same molecule, in the data set with Vero, the IC50 was 92.4 µM. Also, the MIC in data set [1] worked out at 27.5 µM (≈ 9.69 µg/mL).

`Cc1ccc(N(C)c2nc(-c3cc(C(F)(F)F)ccc3F)cs2)cc1`: the IC50 with Vero is greater than 128 µM. Moreover, the MIC in data set [1] was determined as 31.7 µM (≈ 11.6 µg/mL).

As for `Cc1cccc(Nc2nc(-c3cc(C(F)(F)F)ccc3F)cs2)c1`, in data set [1], the minimum inhibitory concentration (MIC) is 29.8 µM (≈ 10.5 µg/mL).

Regarding `Cc1ccccc1Nc1nc(-c2cc(C(F)(F)F)ccc2F)cs1`, the MIC in data set [1] is 35.1 µM (≈ 12.4 µg/mL).

Consider `Fc1ccc(C(F)(F)F)cc1-c1csc(Nc2ccc(Cl)cc2)n1`, for which the minimal inhibitory concentration (MIC) in data set [2] stood at 31.5 µM; in data set [1] it was 19.2 µM (≈ 7.16 µg/mL). Also, the Ratio in data set [3] was determined as 2. Also, in data set [4], the selectivity ratio came out at 2.4. Further, in the data set with Vero, the half-maximal inhibitory concentration (IC50) came out at 46.6 µM.

As for `Fc1ccc(C(F)(F)F)cc1-c1csc(Nc2cccc(Cl)c2)n1`, in data set [1], the MIC was found to be 30.1 µM (≈ 11.2 µg/mL).

As for `Fc1ccc(C(F)(F)F)cc1-c1csc(Nc2ccccc2Cl)n1`, the minimum inhibitory concentration (MIC) in data set [1] is greater than 128 µM.

Regarding `Fc1ccc(C(F)(F)F)cc1-c1csc(Nc2ccc(Cl)cc2Cl)n1`, the MIC in data set [1] was greater than 128 µM.

As to `Fc1ccc(C(F)(F)F)cc1-c1csc(Nc2cc(Cl)cc(Cl)c2)n1`, the results for the MIC in data set [2] and in data set [1] were 15.2 µM and 15 µM (≈ 6.11 µg/mL), respectively. The selectivity ratio in data set [4] was found to be 3.3. For the same molecule, in the data set with Vero, the IC50 is 50 µM.

`Cc1cc(C)cc(Nc2nc(-c3cc(C(F)(F)F)ccc3F)cs2)c1`: in data set [1], the MIC is 30.1 µM (≈ 11 µg/mL).

For `Cc1ccc(Nc2nc(-c3cc(C(F)(F)F)ccc3F)cs2)c(Cl)c1`, the minimal inhibitory concentration (MIC) in data set [1] is greater than 128 µM.

In the case of `Fc1ccc(Nc2nc(-c3cc(C(F)(F)F)ccc3F)cs2)cc1`, the MIC in data set [1] is 59.5 µM (≈ 21.2 µg/mL).

As to `Cc1ccc(Nc2nc(-c3cc(C(F)(F)F)ccc3F)cs2)c(C)c1`, the minimum inhibitory concentration (MIC) in data set [1] worked out at 30.8 µM (≈ 11.3 µg/mL).

With `CCN(c1cc(Cl)cc(Cl)c1)c1nc(-c2cc(C(F)(F)F)ccc2F)cs1`, the MIC in data set [1] is greater than 128 µM.

Turning to `COc1ccc(-c2csc(Nc3cc(Cl)cc(Cl)c3)n2)cc1`, the MIC in data set [1] came out at 15.6 µM (≈ 5.48 µg/mL).

Regarding `Cc1ccc(Nc2nc(-c3ccc(C(F)(F)F)cc3)cs2)cc1`, the MIC in data set [1] is greater than 128 µM.

As to `Cc1ccc(Nc2nc(-c3ccc(Cl)cc3)cs2)cc1`, the MIC in data set [1] was greater than 128 µM.

With `Cc1ccc(Nc2nc(-c3ccccc3Cl)cs2)cc1`, the MIC in data set [1] was greater than 128 µM.

As to `Cc1ccc(Nc2nc(-c3ccc(C)cc3)cs2)cc1`, the minimal inhibitory concentration (MIC) in data set [1] is greater than 128 µM.

In the case of `Cc1ccc(Nc2nc(-c3ccccc3)cs2)cc1`, the MIC in data set [1] was 63.8 µM (≈ 17 µg/mL).

For the molecule `Cc1ccc(Nc2nc(-c3ccc(O)cc3)cs2)cc1`, the MIC in data set [1] is greater than 128 µM.

On to `Clc1cc(Cl)cc(Nc2nc(-c3ccccc3)cs2)c1`, for which the MIC in data set [1] worked out at 28.6 µM (≈ 9.19 µg/mL).

On to `Cc1sc(Nc2cc(Cl)cc(Cl)c2)nc1-c1ccccc1`, for which the MIC in data set [1] was determined as 28.9 µM (≈ 9.69 µg/mL).

On to `Clc1cc(Cl)cc(Nc2nc(-c3ccccc3)c(-c3ccccc3)s2)c1`, for which, in data set [1], the minimal inhibitory concentration (MIC) is greater than 128 µM.

Regarding `NNC(=O)c1ccncc1` [ISONIAZID], the minimum inhibitory concentration (MIC) in data set [1] worked out at 0.4 µM (≈ 0.0549 µg/mL).

For `O=[N+]([O-])c1cn2c(n1)OC[C@@H](OCc1ccc(OC(F)(F)F)cc1)C2` [PRETOMANID], the MIC in data set [1] turned out to be 0.8 µM (≈ 0.287 µg/mL).

Take `CO[C@H]1/C=C/O[C@@]2(C)Oc3c(C)c(O)c4c(O)c(c(/C=N/N5CCN(C)CC5)c(O)c4c3C2=O)NC(=O)/C(C)=C\C=C\[C@H](C)[C@H](O)[C@@H](C)[C@@H](O)[C@@H](C)[C@H](OC(C)=O)[C@@H]1C` [RIFAMPIN]: in data set [1], the MIC was 0.1 µM (≈ 0.0823 µg/mL).

In the case of `CN[C@@H]1[C@H](O[C@H]2[C@H](O[C@H]3[C@H](O)[C@@H](O)[C@H](N=C(N)N)[C@@H](O)[C@@H]3N=C(N)N)O[C@@H](C)[C@]2(O)C=O)O[C@@H](CO)[C@H](O)[C@H]1O` [STREPTOMYCIN], the MIC in data set [1] amounted to 0.3 µM (≈ 0.174 µg/mL).
